# Compound activity deposited in PubChem BioAssay by NMMLSC.
# Shown are actives, neighbours in structure and some others; about 2.5% of the full set was active somewhere.
# Efflux pump inh: inhibitors of Candida antifungal efflux pumps expressed in yeast; inhibition, % at 10 µM; actives 0.44% (n = 330,000); S. cerevisiae Candida pump triplex, Nile Red efflux;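 active = plate passing quality check with inhibition over a set limit, or well fluorescence over plate mean plus 4 SD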;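 note: Nile Red retained in pooled yeast measured as flow cytometry median fluorescence; higher means more Nile Red kept so more efflux inhibition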
# ABCB1 block: human ABCB1 inhibition, ABCG2 as counter-screen; P08183; CCRF-Adr cells, JC-1 efflux, flow cytometry; inhibition, % at 6.6 µM; actives 0.067% (n = 190,000); in the data active = inhibition above about 40%;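 note: higher value means more JC-1 retained so stronger ABCB1 efflux block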
# ABCG2 block: inhibitors of human ABCG2 transporter, ABCB1 counter-screen; Q9UNQ0; AID 1325; inhibition, % at 6.6 µM; IgMXP3 cells, JC-1 efflux, flow cytometry; actives 0.1% (n = 190,000);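 active = inhibition above 80%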
# Target sequence (Q9UNQ0 whole entry, looked up): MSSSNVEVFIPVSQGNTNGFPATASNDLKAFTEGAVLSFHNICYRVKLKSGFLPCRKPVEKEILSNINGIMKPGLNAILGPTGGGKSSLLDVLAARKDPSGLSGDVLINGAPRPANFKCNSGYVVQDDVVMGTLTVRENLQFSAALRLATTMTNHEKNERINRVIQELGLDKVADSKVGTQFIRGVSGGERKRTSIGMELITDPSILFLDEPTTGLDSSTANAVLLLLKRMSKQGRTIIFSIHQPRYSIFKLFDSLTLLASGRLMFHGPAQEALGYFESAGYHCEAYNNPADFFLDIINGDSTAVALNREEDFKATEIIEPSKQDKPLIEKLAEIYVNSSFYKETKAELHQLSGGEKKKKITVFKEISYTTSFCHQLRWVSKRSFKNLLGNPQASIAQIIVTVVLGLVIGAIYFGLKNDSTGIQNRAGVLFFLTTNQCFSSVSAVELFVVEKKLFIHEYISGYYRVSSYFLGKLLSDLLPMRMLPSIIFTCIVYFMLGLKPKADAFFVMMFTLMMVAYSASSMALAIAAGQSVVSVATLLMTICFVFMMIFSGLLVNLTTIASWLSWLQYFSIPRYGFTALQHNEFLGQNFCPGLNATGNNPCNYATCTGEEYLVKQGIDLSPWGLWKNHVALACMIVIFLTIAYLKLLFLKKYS
#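 Test system: IgMXP3 cells (ABCG2) mixed with DDAO far-red-labelled CCRF-Adr cells (ABCB1). Reagent: JC-1 transporter substrate. Compound dosing: single test compound dose, 6.6 µM final. Times: 10 min compound exposure, 25 °C. Detection: flow cytometry of retained JC-1 fluorescence. Read-out basis: efflux inhibition in percent versus controls. Controls: nicardipine and DMSO wells.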
# MEKK3 PB1 HTS: modulators (inhibitors or enhancers) of MEK5 binding to human MEKK3 PB1 domain; bead-based flow cytometry, Alexa488-MEK5 binding to MEKK3; actives lie on both sides; 0 = blocked by unlabeled MEK5, 100 = vehicle; binding response (% of control), % at 10 µM; actives 1.4% (n = 290,000);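 active = binding response more than 3 SD above or below the average of its plate-row segment, actives on both sides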;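 note: Alexa488 bead fluorescence after subtracting the streptavidin-only scavenger bead signal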
# MEKK2 mut-MEK5: signal of MEK5 binding to mutant human MEKK2 PB1 domain | AID 1530 | bead flow cytometry, Alexa488-MEK5 binding to MEKK2 mutant | percent response, % at 10 µM | actives 0.35% (n = 290,000); in the data active = percent response above about 24%, passing the limit was not always enough
# MEKK2wt PB1 HTS: raises or lowers MEK5 binding to wildtype human MEKK2 PB1 domain; binding response (% of control), % at 10 µM; bead flow cytometry, Alexa488-MEK5 binding to MEKK2 WT; actives lie on both sides; actives 1.1% (n = 290,000); Q9Y2U5; in the data active = binding response below about 67% or above about 130%
# MEKK2wt confirm: raises or lowers MEK5 binding to wildtype human MEKK2, retest; binding response (% of control), % at 10 µM; shares compounds with MEKK3 PB1 HTS; AID 1892; actives 2.4% (n = 5,900); bead flow cytometry, Alexa488-MEK5 binding to MEKK2 WT; actives lie on both sides; in the data active = binding response below about 16% or above about 210%; inactive = in between
# MEKK2mut-MEK5: signal of MEK5 binding to mutant human MEKK2, retest | shares compounds with MEKK3 PB1 HTS | bead flow cytometry, Alexa488-MEK5 binding to MEKK2 mutant | percent response, % at 10 µM | actives 2% (n = 5,900) | AID 1893; in the data active = percent response mostly above about 71%, no sharp cut-off; inactive = mostly below about 38%;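 note: higher means compound restores mutant binding toward wildtype level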
# MEKK3-MEK5 inh: MEKK3-MEK5 PB1 inhibition, single concentration confirmation | shares compounds with MEKK3 PB1 HTS | bead flow cytometry, Alexa488-MEK5 binding to MEKK3; active compounds read low | binding response (% of control), % at 10 µM | actives 1.8% (n = 5,900) | AID 1894;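 active = binding response below 72% of control, or above a set upper limit, though filed actives all read lower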;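 note: lower values mean stronger disruption of MEK5 binding to MEKK3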
# A number is an active result; i = inactive; nt = not tested or not shown; [ ] = remark or other dose.
SMILES,Efflux pump inh,ABCB1 block,ABCG2 block,MEKK3 PB1 HTS,MEKK2 mut-MEK5,MEKK2wt PB1 HTS,MEKK2wt confirm,MEKK2mut-MEK5,MEKK3-MEK5 inh
CN1CCc2nc(SCc3ccc(C(C)(C)C)cc3)c(C#N)cc2C1,i,i,i,i,i,142.0,i,i,i
Cc1c(C(=O)Nc2ccc(Oc3ccccc3)cc2)sc2nc3n(c(=O)c12)CCC3,i,i,i,77.0[inhibitor],i,i,i,i,i
C/C(=N\NC(=O)c1ccc(-c2ccccc2)cc1)C1C(=O)c2ccccc2C1=O,i,i,i,47[inhibitor],i,47[inhibitor],i,i,i
Cc1ccc(-c2cc3nc(-c4ccc(Br)cc4)cc(N)n3n2)cc1,i,i,i,134,i,i,i,i,i
Cc1cc2ccccc2n1CCNC(=O)C1CC1,i,nt,nt,i,i,i,nt,nt,nt
COc1ccc(OC)c(C(=O)Nc2c(O)ccc3ccccc23)c1,i,nt,nt,nt,nt,nt,nt,nt,nt
COc1cc(-c2[nH]ncc2CN2CCN(c3cccc(C)n3)CC2)cc(OC)c1OC,i,nt,nt,i,i,i,nt,nt,nt
Cc1ccc(-c2nn(-c3ccccc3)cc2/C=C/C(=O)OCC(=O)NC2CC2)o1,i,i,i,131.0,i,i,i,i,i
O=c1c([N+](=O)[O-])c(N2CCCCCC2)c2ccccc2n1-c1ccccc1,i,i,i,49.0[inhibitor],nt,nt,i,i,i
COc1cc(NC(=O)c2cc(C)nc3ccccc23)cc(OC)c1,i,i,i,129,i,i,i,i,i
c1ccc(-c2nc(-c3ccco3)n3ccccc23)cc1,i,i,i,i,i,58[inhibitor],i,i,i
CCOC(=O)c1c(NC(=O)CNCC(O)CO)sc(C)c1C (stereo not drawn),i,i,i,i,i,i,nt,nt,nt
O=C(N/N=C/c1cccnc1)c1cccs1,i,nt,nt,130.0,i,i,i,i,i
CC1=C(C#N)C(=O)NC(=O)/C1=C/c1ccc(-c2ccc(S(N)(=O)=O)cc2)o1,i,i,i,7.0[inhibitor],i,3.0[inhibitor],i,i,i
C/C(=N\N=C(/N)c1nonc1N)c1ccc2c(c1)OCO2,i,nt,nt,i,i,i,nt,nt,nt
Cc1nnc(SCC(=O)NC(C)(C)C)n1CCc1ccccc1,i,i,i,i,i,i,nt,nt,nt
COc1ccc(C(=O)NNC(=O)COC(=O)c2sccc2C)cc1,i,nt,nt,nt,nt,nt,nt,nt,nt
CC(NC(=O)c1ccco1)C(=O)OC(C)C(=O)NCc1ccccc1 (stereo not drawn),i,i,i,i,i,i,nt,nt,nt
CCN(CC)c1ccc(NC(=O)CN2CCN(CC(=O)Nc3ccccc3F)CC2)cc1,i,i,i,122,i,i,i,i,i
CCOc1ccccc1NC(=O)C(OC(=O)c1ccccc1)c1ccccc1 (stereo not drawn),i,i,i,130,i,i,i,i,i
Cc1cc(C)c2cc(CN(CCN3CCCC3)C(=O)Nc3ccc(F)cc3)c(=O)[nH]c2c1,i,i,i,i,i,i,nt,nt,nt
COc1ccc(-n2cc(-c3ccccc3)[nH]c2=S)cc1,i,i,i,130,i,i,i,i,i
COc1cc(/C=C/C(=O)O)cc(S(=O)(=O)N(CC(C)C)CC(C)C)c1OC,i,i,i,i,i,i,nt,nt,nt
CC(C)(C)c1ccc(NC(=O)c2c(F)cccc2Cl)cc1,i,nt,nt,47[inhibitor],i,34[inhibitor],i,i,i
